This note sets out measurements from ChEMBL document CHEMBL1148119, “Monoterpene hydroperoxides with trypanocidal activity from Chenopodium ambrosioides” (J Nat Prod, 2002).

In brackets after ≈: the same amount, converted by molar mass. Activity calls are given as the source filed them. The calls are words filed in the database; no cut-off is given here.

Data set [1] relates to Trypanosoma cruzi. Put plainly: Antitrypanosomal activity against Trypanosoma cruzi trypomastigotes infected in human HeLa cells assessed as number of amastigotes per infected cell at 1 ug/mL after 4 days by HeLa cell-infection assay. The format is functional. The gist of the method: (§1)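 HeLa cells (5 × 10^3 cells/mL/well) grown on coverslips 2 days at 37 °C, 5% CO2, then infected with T. cruzi trypomastigotes (1.2 × 10^4 parasites/well). Compound in ethanol (10 µL) added right after infection. Day 4: fixed, Diff-Quik stained, mounted. >200 host cells in random fields scored for % infected cells (>1 amastigote) and mean amastigotes per infected cell. Mean ± SE.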

The subject of another data set is HeLa. Put plainly: Cytotoxicity against human HeLa cells at 10 ug/mL. The format is cell-based.
In data set [2] the test system is Trypanosoma cruzi. Put plainly: Antitrypanosomal activity against Trypanosoma cruzi trypomastigotes infected in human HeLa cells assessed as inhibition of infection at 1 ug/mL after 4 days by HeLa cell-infection assay. In kind it is functional. Also noted: scale not given: the % may be the effect or the level left. Summed up: as §1
The subject of data set [3] is Trypanosoma cruzi. Put plainly: Antitrypanosomal activity against Trypanosoma cruzi trypomastigotes infected in human HeLa cells assessed as inhibition of amastigotes proliferation at 1 ug/mL after 4 days by HeLa cell-infection assay. The format is functional, organism-based. Summed up:
as §1

Data set [4] concerns Trypanosoma cruzi. Put plainly: Trypanocidal activity against Trypanosoma cruzi Tulahuen epimastigotes assessed as minimal lethal concentration after 24 hrs. In kind it is functional. Summed up:
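Tulahuen epimastigotes kept in GIT medium with hemin (12.4 µM). Parasites in medium (10 µL) incubated with sample in EtOH (5 µL) plus autoclaved saline (185 µL) for 24 h. Motility checked by microscopy (×100). MLC taken as minimum lethal concentration. Duplicates; gentian violet positive control.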

In data set [5] the test system is Trypanosoma cruzi. Put plainly: Antitrypanosomal activity against Trypanosoma cruzi trypomastigotes infected in human HeLa cells assessed as infection rate at 1 ug/mL after 4 days by HeLa cell-infection assay. In kind it is functional. The gist of the method: as §1
Data set [6] deals with Trypanosoma cruzi. Put plainly: Trypanocidal activity against Trypanosoma cruzi Tulahuen epimastigotes up to 400 uM after 24 hrs. In kind it is functional, organism-based. Summed up:
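Tulahuen epimastigotes maintained in GIT medium with hemin (12.4 μM). Parasite suspension incubated 24 h with sample in EtOH plus autoclaved saline. Motility checked by microscopy (×100) and minimum lethal concentration (MLC) recorded. Duplicate assays; gentian violet positive control.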

Turning to `C=C(C)[C@@H]1C=C[C@](C)(OO)CC1`, the Activity in the data set on Trypanosoma cruzi [1] is 19.1; with HeLa, “Toxic”; in the data set on Trypanosoma cruzi [2], 88%; with Trypanosoma cruzi [5], 1.5%. Moreover, the outcome in the data set with Trypanosoma cruzi [3] was inactive. For the same compound, in the data set with Trypanosoma cruzi [4], the MLC stood at 3.1 µM (≈ 0.522 µg/mL).

Regarding `C=C(C)[C@H]1CCC(=C)[C@@H](OO)C1`, in the data set with Trypanosoma cruzi [4], the MLC was determined as 1.2 µM (≈ 0.202 µg/mL).

As to `CC(C)C12C=CC(C)(CC1)OO2` (stereo unspecified) [ASCARIDOLE], the values for the Activity in the data set with Trypanosoma cruzi [1] and in the data set on Trypanosoma cruzi [5] were 22.8 and 8.5%, respectively. The outcome in the data set with Trypanosoma cruzi [3] was inactive. For the same compound, the MLC in the data set with Trypanosoma cruzi [4] came to 23 µM (≈ 3.87 µg/mL).

`Oc1ncnc2[nH]ncc12` [ALLOPURINOL]: the Activity with Trypanosoma cruzi [1] came out at 10.9; with Trypanosoma cruzi [5], 7%. For the same compound, the result with Trypanosoma cruzi [3] was inactive.

For `C=C(C)[C@H]1CCC(=C)[C@H](OO)C1`, the Activity with Trypanosoma cruzi [1] is recorded as 18.6; in the data set with HeLa, “Toxic”; with Trypanosoma cruzi [2] it was 63%; in the data set with Trypanosoma cruzi [5], 4.4%. In the data set on Trypanosoma cruzi [3], the outcome was inactive. For the same compound, the MLC in the data set on Trypanosoma cruzi [4] was determined as 1.6 µM (≈ 0.269 µg/mL).

`CN(C)c1ccc(C(=C2C=CC(=[N+](C)C)C=C2)c2ccc(N(C)C)cc2)cc1.[Cl-]` [GENTIAN VIOLET]: the MLC with Trypanosoma cruzi [4] stood at 6.3 µM.

In the case of `C=C(C)[C@@H]1C=C[C@](C)(O)CC1`, the result in the data set with Trypanosoma cruzi [6] was inactive.

As to `C=C(C)[C@@H]1C=C[C@@](C)(O)CC1`, the result in the data set with Trypanosoma cruzi [6] was inactive.

As for `C=C(C)[C@H]1CCC(=C)[C@@H](O)C1`, in the data set on Trypanosoma cruzi [6], the result was inactive.

Consider `C=C(C)[C@H]1CCC(=C)[C@H](O)C1`, for which the outcome with Trypanosoma cruzi [6] was inactive.

As for `C=C(C)[C@@H]1C=C[C@@](C)(OO)CC1`, the Activity in the data set with Trypanosoma cruzi [1] is given as 12; in the data set on HeLa it was “Toxic”; in the data set with Trypanosoma cruzi [5], 0.13%. In the data set with Trypanosoma cruzi [2], the outcome was Active. Moreover, in the data set with Trypanosoma cruzi [3], the result was inactive. Besides, the MLC with Trypanosoma cruzi [4] stood at 0.8 µM (≈ 0.135 µg/mL).
